Source: PMC10501872 (Acta Pharmaceutica Sinica. B, 2023)

Assays:
C57Bl/6 mice [1] = experiment: Carrageenan-induced paw edema model; assay type: in vivo, mouse; conditions: at 4 h; for paw swelling (measured by volume): ip prior to carrageenan
How it was run: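 Male C57Bl/6 mice (6–8 weeks) were randomised into four groups of six. Saline, indomethacin (10 mg/kg ip) or test compound (5 mg/kg ip) was given 1 h before 50 μL 1% carrageenan was injected into the right hind plantar paw. Paw volume was read by plethysmometer at baseline and at 1, 4, 8 and 24 h. At 4 h, paws were weighed and homogenised in 0.5% HTAB phosphate buffer (pH 6.0); supernatant triplicates were assayed with 3,3′-dimethoxybenzidine/1% H2O2 for MPO.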

C57Bl/6 mice [2] = experiment: DSS-induced colitis; assay type: in vivo, mouse; conditions: for weight loss: oral administration, Day 8
How it was run: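 Colitis was induced with 3.5% DSS in drinking water for 5 days (not in controls), followed by normal water. From Day 2, test compound (5 or 25 mg/kg), dexamethasone (25 mg/kg) or vehicle was given orally. Body weight was recorded daily and mice were killed on Day 8. Colon was lysed in RIPA with protease/phosphatase inhibitors by sonication at 4 °C and spun at 12,000×g for 30 min. IL-6 and TNF-α were measured by ELISA on BCA-equalised protein.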

TLR4 [3] = target: T1, TLR4 (Homo sapiens, UniProt O00206); experiment: Surface plasmon resonance, hTLR4; assay type: binding; conditions: SPR
How it was run: (§1)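 For SPR chip coating, human TLR2 was expressed in insect H5 cells and diluted in PBS to 1 mg/mL. Commercial human TLR4 protein was diluted in PBS to 0.1 mg/mL.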
Target sequence in this assay (O00206 24-631 limits assumed): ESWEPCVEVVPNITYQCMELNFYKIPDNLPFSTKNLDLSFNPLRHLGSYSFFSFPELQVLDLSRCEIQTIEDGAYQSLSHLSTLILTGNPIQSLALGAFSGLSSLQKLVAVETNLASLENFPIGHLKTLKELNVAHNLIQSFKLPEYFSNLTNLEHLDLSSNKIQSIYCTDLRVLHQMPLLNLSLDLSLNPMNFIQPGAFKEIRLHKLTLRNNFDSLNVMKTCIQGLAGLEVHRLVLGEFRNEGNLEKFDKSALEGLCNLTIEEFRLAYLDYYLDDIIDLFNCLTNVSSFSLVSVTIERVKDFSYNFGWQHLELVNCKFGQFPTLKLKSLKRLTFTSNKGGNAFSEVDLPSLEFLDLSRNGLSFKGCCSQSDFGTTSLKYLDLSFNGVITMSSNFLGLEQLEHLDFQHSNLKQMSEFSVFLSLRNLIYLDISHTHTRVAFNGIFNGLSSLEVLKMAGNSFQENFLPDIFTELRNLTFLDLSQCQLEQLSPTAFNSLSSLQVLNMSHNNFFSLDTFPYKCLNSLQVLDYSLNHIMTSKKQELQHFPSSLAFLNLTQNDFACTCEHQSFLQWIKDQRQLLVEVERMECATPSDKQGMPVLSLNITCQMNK

Water solubility = assay type: physicochemical
[4] = Pharmacokinetics in rat plasma; assay type: in vivo; conditions: for AUC: rat plasma; for AUC / half-life: n = 5; for half-life: t1/2, rat plasma
[5] = test system: mouse primary peritoneal macrophage; experiment: Peritoneal macrophage phenotype assay; assay type: cell-based; conditions: 10 μmol/L
How it was run: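 Peritoneal macrophages were plated at 1 × 10^6 per well in RPMI 1640 with 10% FBS and left overnight. Cells were treated for 24 h with medium, Pam3CSK4 (100 ng/mL) + IFN-γ (40 ng/mL), or LPS (100 ng/mL) + IFN-γ (40 ng/mL), each with test compound. Cells were trypsinised, stained 30 min for CD86 and CD11b, and analysed by flow cytometry.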

TLR2 [6] = target: T2, TLR2 (Homo sapiens, UniProt O60603); experiment: QUANTI-blue SEAP assay, Pam3CSK4-stimulated HEK-Blue hTLR2 cells; assay type: cell-based
How it was run: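 HEK-Blue hTLR2 cells (4 × 10^4 per well) were grown 24 h at 37 °C, 5% CO2 in DMEM with 10% FBS, then given fresh medium. Graded test compound and Pam3CSK4 (100 ng/mL) were added for 24 h. Supernatant was mixed 1:1 with QUANTI-Blue, shaken in the dark, and OD620 read at 15–30 min.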

TLR4 [7] = target: T1, TLR4; experiment: Cellular thermal shift assay, TLR4; assay type: binding; conditions: 20 μmol/L, THP-1 cells
Target sequence in this assay (O00206 24-839): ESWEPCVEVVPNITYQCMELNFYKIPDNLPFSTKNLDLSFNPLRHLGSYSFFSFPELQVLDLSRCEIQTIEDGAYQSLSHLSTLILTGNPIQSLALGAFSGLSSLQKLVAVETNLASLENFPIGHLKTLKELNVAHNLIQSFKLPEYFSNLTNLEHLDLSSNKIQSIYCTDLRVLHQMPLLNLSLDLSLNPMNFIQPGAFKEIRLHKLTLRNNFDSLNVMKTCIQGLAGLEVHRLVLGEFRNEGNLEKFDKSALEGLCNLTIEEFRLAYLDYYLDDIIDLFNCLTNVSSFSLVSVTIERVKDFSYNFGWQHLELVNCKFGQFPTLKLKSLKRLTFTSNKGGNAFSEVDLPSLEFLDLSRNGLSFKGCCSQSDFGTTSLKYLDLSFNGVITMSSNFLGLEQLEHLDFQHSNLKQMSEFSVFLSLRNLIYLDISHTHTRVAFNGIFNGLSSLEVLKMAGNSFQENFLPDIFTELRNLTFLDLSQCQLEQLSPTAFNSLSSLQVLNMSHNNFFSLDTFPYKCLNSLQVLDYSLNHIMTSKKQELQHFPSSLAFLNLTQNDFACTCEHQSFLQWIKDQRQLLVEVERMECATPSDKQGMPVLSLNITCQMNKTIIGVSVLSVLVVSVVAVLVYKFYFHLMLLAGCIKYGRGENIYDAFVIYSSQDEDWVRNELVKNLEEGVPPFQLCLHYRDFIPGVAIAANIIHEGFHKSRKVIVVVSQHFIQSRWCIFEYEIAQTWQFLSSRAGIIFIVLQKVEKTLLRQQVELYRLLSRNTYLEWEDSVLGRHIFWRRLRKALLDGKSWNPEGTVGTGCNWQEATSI

mouse primary BMDCs = experiment: BMDCs activation assay; assay type: cell-based; conditions: 10 μmol/L
How it was run: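 BMDCs were generated from femur and tibia marrow of C57BL/6 mice and collected on day 7. They were seeded at 5 × 10^5 per well in RPMI 1640 with 10% FBS and left overnight. Cells then received Pam3CSK4 (300 ng/mL) or LPS (100 ng/mL) plus test compound for 24 h. Harvested cells were stained 30 min for CD86, CD80 and CD11c and read by flow cytometry.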

HEK-Blue hTLR2 cells = experiment: Cell toxicity assay; assay type: cell-based, human; conditions: 24 h, CCK-8
How it was run: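 HEK-hTLR2 cells were seeded at 3 × 10^4 per well in DMEM with 10% FBS and left overnight at 37 °C. Graded concentrations of test compound were added for 24 h at 37 °C. CCK-8 was then added for 1–4 h at 37 °C and absorbance read at 450 nm.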

TLR2 [8] = target: T2, TLR2; experiment: Cellular thermal shift assay, TLR2; assay type: binding; conditions: 20 μmol/L, THP-1 cells, 45 to 53 °C, especially at 51 °C
C57Bl/6 mice [9] = experiment: Cecum ligation and puncture sepsis model; assay type: in vivo, mouse; conditions: oral 5 and 25 mg/kg 1 h before CLP; serum and lung tissue, 8 h
How it was run: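 Male C57Bl/6 mice aged 6–8 weeks were used for polymicrobial sepsis by CLP. Test compound was given orally 1 h before surgery; sham-operated mice received the same volume of saline. Serum and lung tissue were taken 8 h after surgery for ELISA.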

KM mice = experiment: Toxicity studies in vivo; parameters: species or system mouse; conditions: 250 mg/kg oral on Day 1, 3 and 5; Day 7
How it was run: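 Male and female KM mice (6–8 weeks) were split into control and treated groups of 10 (half male). Test compound was given orally on Days 1, 3 and 5; controls received the same volume of solvent. Body weight was recorded daily. On Day 7, mice were killed and tissues taken for H&E pathology.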

[10] = test system: healthy human peripheral blood mononuclear cells (PBMCs); experiment: Cytokines ELISA, Pam3CSK4-treated PBMCs; assay type: cell-based; conditions: 5 μmol/L, Pam3CSK4 100 ng/mL, 24 h
How it was run: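 Human PBMCs were seeded at 0.5 × 10^6 per well in RPMI 1640 with 10% FBS. Test compound plus Pam3CSK4 (100 ng/mL) was added for 24 h at 37 °C, 5% CO2. Supernatants were stored at −80 °C, then assayed by sandwich ELISA with recombinant cytokine standards, in triplicate.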

TLR2/6 = TLR2/6 (Homo sapiens, UniProt O60603); experiment: SEAP signaling induced by Pam2CSK4 in HEK-Blue hTLR2 cells; assay type: cell-based; conditions: Pam2CSK4 100 ng/mL, 24 h
TLR2 [11] = target: T2, TLR2; experiment: Competitive combination assay with Rhodamine-Pam3CSK4; assay type: cell-based; conditions: 1 μmol/L, Rhodamine-Pam3CSK4 800 ng/mL, 4 h
How it was run: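 HEK-hTLR2 cells (3 × 10^4 per well) were seeded in DMEM with 10% FBS and left overnight. Medium was replaced with DMEM containing 800 ng/mL rhodamine-Pam3CSK4 and 1 μmol/L test compound for 4 h. After three PBS washes, nuclei were stained with DAPI for 5 min, cells were washed again and imaged by confocal microscopy.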

[12] = test system: primary murine peritoneal macrophages; experiment: Nitric oxide; assay type: cell-based, mouse; conditions: 10 μmol/L; Pam3CSK4 100 ng/mL, IFN-γ 40 ng/mL
How it was run: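 Thioglycolate-elicited peritoneal macrophages from 6–8-week C57BL/6 mice were seeded at 1 × 10^6 per well. Cells were exposed to IFN-γ (40 ng/mL) and Pam3CSK4 (100 ng/mL) with test compound for 48 h. Nitrite was read at 570 nm against a sodium nitrite standard curve.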

TLR2 [13] = target: T2, TLR2; experiment: Surface plasmon resonance, hTLR2; assay type: binding
How it was run: as §1

TLR4 [14] = experiment: Cytokines ELISA, LPS-treated peritoneal macrophages and THP-1 cells; assay type: cell-based, human and murine; conditions: LPS 100 ng/mL, 24 h
How it was run: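 Thioglycolate-elicited peritoneal macrophages from C57BL/6 mice were seeded at 0.5 × 10^6 per well in RPMI 1640 with 10% FBS. THP-1 cells (2.5 × 10^5 cells/mL) were differentiated with 100 nmol/L PMA for 24 h, washed and rested 24 h in fresh medium. Both cell types received LPS (100 ng/mL) plus graded test compound for 24 h at 37 °C. Supernatants were frozen at −80 °C and cytokines quantified by sandwich ELISA against recombinant standards, in triplicate.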

T2 sequence (O60603 21-784): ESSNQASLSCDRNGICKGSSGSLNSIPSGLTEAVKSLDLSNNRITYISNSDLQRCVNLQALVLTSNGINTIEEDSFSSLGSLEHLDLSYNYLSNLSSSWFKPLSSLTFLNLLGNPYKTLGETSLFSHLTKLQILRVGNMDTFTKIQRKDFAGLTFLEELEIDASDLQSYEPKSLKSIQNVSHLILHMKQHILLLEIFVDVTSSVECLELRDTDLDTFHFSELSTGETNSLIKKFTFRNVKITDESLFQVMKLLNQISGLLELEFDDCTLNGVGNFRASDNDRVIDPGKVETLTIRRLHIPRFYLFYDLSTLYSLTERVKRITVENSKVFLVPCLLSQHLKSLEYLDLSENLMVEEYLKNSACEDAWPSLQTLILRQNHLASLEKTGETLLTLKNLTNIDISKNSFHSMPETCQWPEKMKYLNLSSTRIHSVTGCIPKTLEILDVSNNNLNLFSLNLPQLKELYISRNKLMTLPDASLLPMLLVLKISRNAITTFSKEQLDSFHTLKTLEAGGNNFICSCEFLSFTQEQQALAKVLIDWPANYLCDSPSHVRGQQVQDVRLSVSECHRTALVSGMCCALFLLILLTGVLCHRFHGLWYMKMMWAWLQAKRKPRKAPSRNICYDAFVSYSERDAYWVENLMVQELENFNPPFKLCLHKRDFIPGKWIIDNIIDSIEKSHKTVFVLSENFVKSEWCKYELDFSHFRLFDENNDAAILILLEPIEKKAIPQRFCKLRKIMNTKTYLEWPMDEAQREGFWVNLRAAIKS
TLR2/6, sequence (O60603 21-784): as above

COc1ccc2c(c1)c(CC(=O)O)c(C)n2C(=O)c1ccc(Cl)cc1 [indomethacin, reference compound]
activity of local myeloperoxidase (MPO) in paw tissue (C57Bl/6 mice [1]): reversed | paw swelling (measured by volume) (C57Bl/6 mice [1]): significantly reduced

C[C@@H]1C[C@H]2[C@@H]3CCC4=CC(=O)C=C[C@]4(C)[C@@]3(F)[C@@H](O)C[C@]2(C)[C@@]1(O)C(=O)CO [dexamethasone, reference compound]
weight loss (C57Bl/6 mice [2]): reduced weight loss

CCOC(=O)C1=CCCC[C@H]1S(=O)(=O)Nc1ccc(F)cc1Cl [TAK-242, reference compound]
binding signal to recombinant hTLR4 protein (TLR4 [3]): exhibited the ability to bind

COc1ccc2c(=O)oc3c(OC)cc(CCN(C)C)c4c(=O)oc1c2c34 [Taspine, reference compound]
water solubility (Water solubility): poor water solubility

COc1ccc2c(=O)oc3c(OC)cc(CC(O)CN(C)C)c4c(=O)oc1c2c34 (stereo not drawn) [SMU-Y6]
Cmax ([4]; ip): 208 ± 31.1 ng/mL | Tmax ([4]; ip): 0.25 ± 0.01 h | AUC ([4]; ip, AUC0‒t, intraperitoneal injection): 1790 ± 410 ng·h/mL | AUC ([4]; ip, AUC0‒∞, intraperitoneal injection): 2160 ± 600 ng·h/mL | half-life ([4]; ip, intraperitoneal injection): 9.16 ± 1.11 h | Cmax ([4]; po): 52.3 ± 5.83 ng/mL | Tmax ([4]; po): 3 ± 1 h | AUC ([4]; po, AUC0‒t, oral administration): 619 ± 84.2 ng·h/mL | AUC ([4]; po, AUC0‒∞, oral administration): 844 ± 184 ng·h/mL | half-life ([4]; po, oral administration): 11.5 ± 2.7 h | polarization induced by LPS and IFN-γ [5]: no effect | IC50 (TLR2 [6]): 110 ± 40 nM | improvement of activity compared with Taspine (TLR2 [6]; vs Taspine): 10 fold | thermal stabilization of TLR4 (TLR4 [7]): failed to induce the thermal stabilization | LPS-induced activation of BMDCs (mouse primary BMDCs): failed to reverse | percentage of CD80+ CD86+ cells (mouse primary BMDCs; Pam3CSK4, 16.6% without compound): 8.1% | cytotoxicity compared with Taspine (HEK-Blue hTLR2 cells): reduced toxicity | water solubility relative to Taspine (Water solubility; vs Taspine): 20 times | thermal stabilization of TLR2 protein (TLR2 [8]): higher thermal stabilization | binding signal to recombinant hTLR4 protein (TLR4 [3]): did not detect a binding signal | weight loss (C57Bl/6 mice [2]): reduced weight loss | IL-6 in local colonic tissue (C57Bl/6 mice [2]; oral, 5 and 25 mg/kg): reduced the production | TNF-α in local colonic tissue (C57Bl/6 mice [2]; oral, 5 and 25 mg/kg): reduced the production | production of IL-6 in sepsis (C57Bl/6 mice [9]): significantly reduced the production | production of TNF-α in sepsis (C57Bl/6 mice [9]): significantly reduced the production | immediate toxicity (KM mice): did not seem to exhibit immediate toxicity | pathological analysis of heart, liver, spleen, lung and kidney (KM mice): no obvious organic damage | release of IL-1β [10]: completely inhibited | release of TNF-α [10]: completely inhibited | SEAP signaling induced by Pam2CSK4 (TLR2/6): suppressed the SEAP signaling | fluorescence intensity of Rhodamine-Pam3CSK4 (TLR2 [11]): reduced the fluorescence intensity | production of NO induced by Pam3CSK4 [12]: significantly reduced | Kd (TLR2 [13]): 180 nM | time to complete dissociation from TLR2 protein (TLR2 [13]; SPR): 500 s | inhibitory activity with regards to TLR4 (TNF-α, IL-6) (TLR4 [14]): little or even no inhibitory activity | activity of local myeloperoxidase (MPO) in paw tissue (C57Bl/6 mice [1]): reversed | paw swelling (measured by volume) (C57Bl/6 mice [1]): significantly reduced
